Legend:
Mus musculus [1] = organism: Mus musculus; test: (§1) Inhibition of TNKS in mouse 3T3L1 cells assessed as upregulation of GLUT4 by measuring increase in insulin-stimulated glucose uptake at 100 nM using 2-deoxy-D-[2,6-3H]glucose as substrate pretreated for 1 hr followed by insulin stimulation for 30 mins and subsequent addition of substrate measured after 5 mins by scintillation counter; format: cell-based; set-up: scale not given: the % may be the effect or the level left
Outline: (§2)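 3T3-L1 fibroblasts were grown in DMEM and differentiated to adipocytes with insulin, dexamethasone and isobutylmethylxanthine, then used 10-12 d later. Cells were serum-starved 2 h at 37°C and given compound for 1 h. After KRH washes (pH 7.4), cells were held 30 min with compound, with or without 100 nM insulin. 2-Deoxy-D-[2,6-³H]glucose was added for 5 min.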

[2] = biological target: Protein mono-ADP-ribosyltransferase PARP14 (Homo sapiens, UniProt Q460N5); test: Inhibition of PARP14 (unknown origin)
Chain of Protein mono-ADP-ribosyltransferase PARP14 (Q460N5 whole entry): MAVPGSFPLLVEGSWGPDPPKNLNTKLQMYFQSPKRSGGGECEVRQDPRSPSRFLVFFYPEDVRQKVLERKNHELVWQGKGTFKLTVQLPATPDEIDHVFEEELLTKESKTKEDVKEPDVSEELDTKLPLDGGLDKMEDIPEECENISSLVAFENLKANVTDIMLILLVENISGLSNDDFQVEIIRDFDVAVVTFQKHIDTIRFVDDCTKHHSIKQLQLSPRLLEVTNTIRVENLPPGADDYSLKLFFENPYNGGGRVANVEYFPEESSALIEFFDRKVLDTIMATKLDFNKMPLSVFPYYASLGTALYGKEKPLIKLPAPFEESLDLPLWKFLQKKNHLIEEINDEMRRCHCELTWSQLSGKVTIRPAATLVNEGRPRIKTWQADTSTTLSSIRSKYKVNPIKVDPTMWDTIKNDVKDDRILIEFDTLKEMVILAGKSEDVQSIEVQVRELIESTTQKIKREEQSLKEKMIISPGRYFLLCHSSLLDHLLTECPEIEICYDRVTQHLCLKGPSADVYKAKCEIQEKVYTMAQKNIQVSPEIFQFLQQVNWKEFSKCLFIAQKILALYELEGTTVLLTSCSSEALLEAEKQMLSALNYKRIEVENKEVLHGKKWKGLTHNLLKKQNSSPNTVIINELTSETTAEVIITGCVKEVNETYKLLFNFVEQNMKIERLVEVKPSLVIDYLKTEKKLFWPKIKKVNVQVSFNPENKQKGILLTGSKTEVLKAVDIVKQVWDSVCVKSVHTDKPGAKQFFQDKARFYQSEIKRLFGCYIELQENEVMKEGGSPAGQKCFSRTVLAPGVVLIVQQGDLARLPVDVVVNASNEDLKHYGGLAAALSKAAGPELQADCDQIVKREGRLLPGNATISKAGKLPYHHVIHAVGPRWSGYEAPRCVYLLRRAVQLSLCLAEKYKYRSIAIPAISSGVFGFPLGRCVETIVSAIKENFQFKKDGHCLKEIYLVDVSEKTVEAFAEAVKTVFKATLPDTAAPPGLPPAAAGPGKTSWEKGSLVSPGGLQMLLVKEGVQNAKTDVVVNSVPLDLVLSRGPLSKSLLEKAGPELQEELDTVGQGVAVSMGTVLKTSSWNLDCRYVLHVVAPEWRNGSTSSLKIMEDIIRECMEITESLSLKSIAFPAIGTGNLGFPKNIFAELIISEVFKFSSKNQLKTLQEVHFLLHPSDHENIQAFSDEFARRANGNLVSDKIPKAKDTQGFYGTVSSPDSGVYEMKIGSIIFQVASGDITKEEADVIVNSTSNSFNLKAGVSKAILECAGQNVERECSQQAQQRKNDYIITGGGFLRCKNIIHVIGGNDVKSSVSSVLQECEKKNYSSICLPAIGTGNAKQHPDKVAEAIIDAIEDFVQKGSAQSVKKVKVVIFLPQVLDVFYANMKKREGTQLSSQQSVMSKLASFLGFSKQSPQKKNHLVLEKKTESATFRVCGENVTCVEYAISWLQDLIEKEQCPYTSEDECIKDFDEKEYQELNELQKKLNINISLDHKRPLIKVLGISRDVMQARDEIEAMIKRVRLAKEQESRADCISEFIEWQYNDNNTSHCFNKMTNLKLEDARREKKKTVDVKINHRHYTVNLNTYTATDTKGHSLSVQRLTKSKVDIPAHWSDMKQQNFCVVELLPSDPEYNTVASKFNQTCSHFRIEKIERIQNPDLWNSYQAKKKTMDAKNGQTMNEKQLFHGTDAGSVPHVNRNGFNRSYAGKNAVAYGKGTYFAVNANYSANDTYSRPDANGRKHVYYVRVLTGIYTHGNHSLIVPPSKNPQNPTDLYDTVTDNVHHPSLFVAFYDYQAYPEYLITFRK

[3] = biological target: T1, Protein mono-ADP-ribosyltransferase PARP12 (Homo sapiens, UniProt Q9H0J9); test: Inhibition of PARP12 (unknown origin)
T1 sequence (Q9H0J9 whole entry): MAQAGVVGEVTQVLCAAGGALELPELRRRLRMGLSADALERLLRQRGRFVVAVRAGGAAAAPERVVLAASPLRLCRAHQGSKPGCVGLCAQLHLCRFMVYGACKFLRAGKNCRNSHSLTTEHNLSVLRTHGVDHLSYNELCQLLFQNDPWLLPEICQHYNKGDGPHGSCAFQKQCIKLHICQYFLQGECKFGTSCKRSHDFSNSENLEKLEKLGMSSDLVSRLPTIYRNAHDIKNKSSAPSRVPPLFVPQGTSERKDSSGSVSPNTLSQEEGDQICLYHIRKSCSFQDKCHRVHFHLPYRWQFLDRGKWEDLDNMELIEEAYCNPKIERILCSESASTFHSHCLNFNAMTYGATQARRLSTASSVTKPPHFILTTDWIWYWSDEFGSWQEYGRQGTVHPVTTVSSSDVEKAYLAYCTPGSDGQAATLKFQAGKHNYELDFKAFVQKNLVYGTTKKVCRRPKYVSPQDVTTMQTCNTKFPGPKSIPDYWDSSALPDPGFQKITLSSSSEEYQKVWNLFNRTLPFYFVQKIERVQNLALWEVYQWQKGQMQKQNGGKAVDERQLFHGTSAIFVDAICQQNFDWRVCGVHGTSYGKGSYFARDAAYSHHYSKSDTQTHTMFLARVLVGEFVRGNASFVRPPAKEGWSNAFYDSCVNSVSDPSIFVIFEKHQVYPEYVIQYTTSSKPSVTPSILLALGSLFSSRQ

[4] = biological target: T2, Poly [ADP-ribose] polymerase tankyrase-1 (Homo sapiens, UniProt O95271); test: Inhibition of recombinant human N-terminal GST-tagged TNKS1 (1001 to 1327 residues) expressed in baculovirus infected sf9 cells using TACS-Sapphire as substrate measured after 30 mins by colorimetric assay
T2 sequence (O95271 whole entry): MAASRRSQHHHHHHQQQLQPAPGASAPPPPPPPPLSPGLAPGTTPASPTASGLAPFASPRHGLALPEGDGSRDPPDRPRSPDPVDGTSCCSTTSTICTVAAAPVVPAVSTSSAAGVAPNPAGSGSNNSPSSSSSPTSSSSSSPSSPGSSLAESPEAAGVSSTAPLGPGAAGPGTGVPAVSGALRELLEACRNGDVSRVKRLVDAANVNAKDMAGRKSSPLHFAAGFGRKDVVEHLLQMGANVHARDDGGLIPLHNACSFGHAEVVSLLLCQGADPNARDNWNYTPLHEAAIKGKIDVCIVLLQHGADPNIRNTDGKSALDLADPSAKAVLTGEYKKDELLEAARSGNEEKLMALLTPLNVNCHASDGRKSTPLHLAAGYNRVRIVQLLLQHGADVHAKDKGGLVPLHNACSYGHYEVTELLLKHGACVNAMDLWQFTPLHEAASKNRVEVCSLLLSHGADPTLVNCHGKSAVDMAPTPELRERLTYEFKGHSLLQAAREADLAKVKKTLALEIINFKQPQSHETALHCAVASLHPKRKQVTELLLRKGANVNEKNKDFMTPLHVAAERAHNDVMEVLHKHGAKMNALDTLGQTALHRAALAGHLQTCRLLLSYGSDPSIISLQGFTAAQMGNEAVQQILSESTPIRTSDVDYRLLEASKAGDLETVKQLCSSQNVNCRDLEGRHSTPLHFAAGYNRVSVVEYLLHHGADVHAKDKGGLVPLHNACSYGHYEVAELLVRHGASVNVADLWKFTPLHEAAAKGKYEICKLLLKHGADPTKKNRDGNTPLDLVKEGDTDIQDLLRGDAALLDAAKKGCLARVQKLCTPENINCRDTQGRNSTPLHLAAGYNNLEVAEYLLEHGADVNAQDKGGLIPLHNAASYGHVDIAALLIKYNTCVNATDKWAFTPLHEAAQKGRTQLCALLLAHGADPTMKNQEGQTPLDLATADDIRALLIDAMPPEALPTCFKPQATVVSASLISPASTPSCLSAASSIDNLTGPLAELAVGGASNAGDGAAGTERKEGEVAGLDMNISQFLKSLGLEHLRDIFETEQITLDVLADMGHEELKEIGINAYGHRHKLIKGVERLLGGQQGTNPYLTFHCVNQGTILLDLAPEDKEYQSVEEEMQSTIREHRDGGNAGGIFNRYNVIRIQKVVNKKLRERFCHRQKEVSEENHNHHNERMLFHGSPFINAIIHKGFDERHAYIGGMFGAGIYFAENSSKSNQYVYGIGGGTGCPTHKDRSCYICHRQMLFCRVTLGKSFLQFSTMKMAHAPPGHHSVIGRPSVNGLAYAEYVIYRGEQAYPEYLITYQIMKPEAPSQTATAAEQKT

3T3-L1 = test: Effect on glucose uptake in mouse 3T3L1 cells at 1 uM using 2-deoxy-D-[2,6-3H]glucose as substrate pretreated for 1 hr followed substrate addition measured after 5 mins by scintillation counter; format: ADME, cell-based; conditions: 3t3-l1, 5 min; outline: as §2
[5] = biological target: Protein mono-ADP-ribosyltransferase PARP4 (Homo sapiens, UniProt Q9UKK3); test: Inhibition of PARP4 (unknown origin)
Chain of Protein mono-ADP-ribosyltransferase PARP4 (Q9UKK3 whole entry): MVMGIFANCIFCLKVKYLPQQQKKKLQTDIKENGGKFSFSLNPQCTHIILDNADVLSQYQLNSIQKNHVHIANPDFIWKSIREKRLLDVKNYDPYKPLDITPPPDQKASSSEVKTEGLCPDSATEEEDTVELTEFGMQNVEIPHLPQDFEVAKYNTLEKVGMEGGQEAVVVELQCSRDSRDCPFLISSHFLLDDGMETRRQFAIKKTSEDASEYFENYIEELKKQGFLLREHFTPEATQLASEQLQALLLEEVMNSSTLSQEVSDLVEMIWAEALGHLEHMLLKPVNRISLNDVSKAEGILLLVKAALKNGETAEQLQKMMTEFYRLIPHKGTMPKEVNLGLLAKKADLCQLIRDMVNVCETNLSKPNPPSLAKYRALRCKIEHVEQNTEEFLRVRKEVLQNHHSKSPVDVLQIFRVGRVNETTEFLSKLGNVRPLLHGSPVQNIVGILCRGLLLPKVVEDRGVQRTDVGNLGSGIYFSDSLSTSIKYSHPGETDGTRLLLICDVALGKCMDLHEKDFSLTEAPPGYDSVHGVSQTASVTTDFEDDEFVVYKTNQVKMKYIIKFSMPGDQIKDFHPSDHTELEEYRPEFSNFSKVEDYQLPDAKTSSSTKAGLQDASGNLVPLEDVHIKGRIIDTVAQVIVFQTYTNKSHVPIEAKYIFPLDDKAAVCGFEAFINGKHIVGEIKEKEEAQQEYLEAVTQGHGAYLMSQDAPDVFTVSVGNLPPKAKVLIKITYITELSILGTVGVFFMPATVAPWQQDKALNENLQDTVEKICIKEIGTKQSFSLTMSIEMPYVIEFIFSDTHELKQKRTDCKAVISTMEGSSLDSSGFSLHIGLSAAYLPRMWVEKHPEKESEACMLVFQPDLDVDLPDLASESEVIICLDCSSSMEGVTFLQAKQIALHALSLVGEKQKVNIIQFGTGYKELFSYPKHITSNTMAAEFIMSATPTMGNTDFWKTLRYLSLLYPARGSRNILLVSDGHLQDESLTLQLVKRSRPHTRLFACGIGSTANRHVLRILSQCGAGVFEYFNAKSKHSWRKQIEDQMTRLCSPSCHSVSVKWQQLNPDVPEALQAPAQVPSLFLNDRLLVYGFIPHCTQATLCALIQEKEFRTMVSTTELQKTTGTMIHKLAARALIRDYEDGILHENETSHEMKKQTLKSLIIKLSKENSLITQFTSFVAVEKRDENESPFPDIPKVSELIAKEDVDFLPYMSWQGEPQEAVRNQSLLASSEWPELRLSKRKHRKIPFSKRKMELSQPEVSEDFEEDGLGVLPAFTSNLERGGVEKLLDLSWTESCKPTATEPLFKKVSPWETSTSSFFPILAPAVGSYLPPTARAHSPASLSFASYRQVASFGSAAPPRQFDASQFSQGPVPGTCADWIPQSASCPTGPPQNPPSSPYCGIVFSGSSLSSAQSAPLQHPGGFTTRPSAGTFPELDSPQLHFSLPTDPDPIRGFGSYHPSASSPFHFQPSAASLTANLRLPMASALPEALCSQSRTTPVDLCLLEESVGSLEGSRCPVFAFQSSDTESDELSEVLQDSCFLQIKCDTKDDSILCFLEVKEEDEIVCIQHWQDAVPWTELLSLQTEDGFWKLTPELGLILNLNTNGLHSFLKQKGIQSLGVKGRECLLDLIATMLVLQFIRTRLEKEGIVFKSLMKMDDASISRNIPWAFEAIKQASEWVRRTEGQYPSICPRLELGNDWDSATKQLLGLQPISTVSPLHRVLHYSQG

[6] = biological target: T3, Protein mono-ADP-ribosyltransferase PARP16 (Homo sapiens, UniProt Q8N5Y8); test: Inhibition of PARP16 (unknown origin)
T3 sequence (Q8N5Y8 whole entry): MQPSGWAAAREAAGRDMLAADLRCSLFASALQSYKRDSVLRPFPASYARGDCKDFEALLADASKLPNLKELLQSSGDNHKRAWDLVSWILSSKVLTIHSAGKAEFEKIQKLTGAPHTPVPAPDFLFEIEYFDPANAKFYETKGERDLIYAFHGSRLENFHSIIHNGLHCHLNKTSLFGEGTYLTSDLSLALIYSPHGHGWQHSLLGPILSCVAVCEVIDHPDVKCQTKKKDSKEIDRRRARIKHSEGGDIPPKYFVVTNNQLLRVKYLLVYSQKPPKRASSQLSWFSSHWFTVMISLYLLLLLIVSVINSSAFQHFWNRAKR

Mus musculus [7] = organism: Mus musculus; test: as §1, with “1 uM” for “100 nM”; format: cell-based; set-up: scale not given: the % may be the effect or the level left; outline: as §2
[8] = biological target: Poly [ADP-ribose] polymerase 1 (Homo sapiens, UniProt P09874); test: Inhibition of PARP1 (unknown origin)
Chain of Poly [ADP-ribose] polymerase 1 (P09874 whole entry): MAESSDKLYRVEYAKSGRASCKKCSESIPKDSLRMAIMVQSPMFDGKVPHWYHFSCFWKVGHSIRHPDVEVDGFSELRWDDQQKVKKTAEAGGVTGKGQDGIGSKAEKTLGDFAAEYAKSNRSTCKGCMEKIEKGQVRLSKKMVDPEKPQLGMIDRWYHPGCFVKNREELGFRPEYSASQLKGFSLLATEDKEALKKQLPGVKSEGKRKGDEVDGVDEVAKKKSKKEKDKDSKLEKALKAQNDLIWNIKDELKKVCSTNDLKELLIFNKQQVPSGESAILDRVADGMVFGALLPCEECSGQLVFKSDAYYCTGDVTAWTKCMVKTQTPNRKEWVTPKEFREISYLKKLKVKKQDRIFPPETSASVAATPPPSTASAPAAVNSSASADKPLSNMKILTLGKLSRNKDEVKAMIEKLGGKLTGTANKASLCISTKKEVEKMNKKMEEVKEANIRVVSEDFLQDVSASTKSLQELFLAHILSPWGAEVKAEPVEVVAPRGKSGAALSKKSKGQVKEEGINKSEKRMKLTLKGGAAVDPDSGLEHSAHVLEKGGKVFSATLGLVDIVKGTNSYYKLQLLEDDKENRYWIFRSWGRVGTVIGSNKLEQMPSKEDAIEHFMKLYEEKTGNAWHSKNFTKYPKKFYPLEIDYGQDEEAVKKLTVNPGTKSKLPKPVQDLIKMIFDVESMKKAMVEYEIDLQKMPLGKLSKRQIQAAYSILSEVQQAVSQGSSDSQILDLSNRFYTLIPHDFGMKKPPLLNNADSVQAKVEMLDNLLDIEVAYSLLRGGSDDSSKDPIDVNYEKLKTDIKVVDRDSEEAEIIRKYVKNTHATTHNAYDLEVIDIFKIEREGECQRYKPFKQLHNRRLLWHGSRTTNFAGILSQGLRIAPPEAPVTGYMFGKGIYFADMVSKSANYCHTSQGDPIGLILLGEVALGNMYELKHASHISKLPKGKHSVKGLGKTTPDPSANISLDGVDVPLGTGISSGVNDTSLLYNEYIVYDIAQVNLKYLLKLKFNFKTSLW

In the case of `O=C(CCc1nc2ccccc2c(=O)[nH]1)Nc1ccc(C(=O)Nc2cccc3cccnc23)cc1`, the Activity (Mus musculus [1]) is reported as 40%, the IC50 [2] is reported as greater than 100 µM and the IC50 [3] is reported as greater than 100 µM. For the same compound, the IC50 [4] was 0.0091 µM, the Activity (3T3-L1) was “Non-Toxic” and the IC50 [5] was 69 µM. It also gave an IC50 [6] greater than 100 µM and an Activity (Mus musculus [7]) of 20%.

With `Cc1cccc2c(=O)[nH]c(CCC(=O)Nc3ccc(C(=O)Nc4cccc5cccnc45)cc3)nc12` the Activity (Mus musculus [1]) was 20%, the IC50 [2] was greater than 100 µM and the IC50 [3] was greater than 100 µM. For the same compound, the IC50 [4] was 0.0051 µM, the Activity (3T3-L1) was “Non-Toxic” and the IC50 [5] was 65 µM. The IC50 [6] was greater than 100 µM, the Activity (Mus musculus [7]) was 20% and the IC50 [8] was 6.5 µM.
